From PubChem
In the library only some 2.7% were active in any assay of this set; here they are far more common.
PRMT1 FP inh – PRMT1 methyltransferase inhibitors, primary screen, biochemical, fluorescence polarization; Protein arginine N-methyltransferase 1 (Homo sapiens), Q99873; recombinant PRMT1, activity-based probe fluorescence polarization; inhibition, % at 2.79 µM; hit rate 1.3% among 370,000; AID 652257, 2013;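 active = inhibition above about 21% made by adding two undisclosed values, limit read from the data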
Target sequence (Q99873 whole entry, looked up): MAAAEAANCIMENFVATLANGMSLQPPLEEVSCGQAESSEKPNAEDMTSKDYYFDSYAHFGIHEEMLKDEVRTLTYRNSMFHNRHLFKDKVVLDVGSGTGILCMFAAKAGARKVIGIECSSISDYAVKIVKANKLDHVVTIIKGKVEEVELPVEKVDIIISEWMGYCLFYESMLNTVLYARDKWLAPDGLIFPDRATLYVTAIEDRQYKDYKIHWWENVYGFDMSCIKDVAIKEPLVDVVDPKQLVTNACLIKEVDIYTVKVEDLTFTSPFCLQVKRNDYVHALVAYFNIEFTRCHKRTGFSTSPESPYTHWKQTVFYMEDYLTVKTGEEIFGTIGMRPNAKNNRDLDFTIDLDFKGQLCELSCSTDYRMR
SIAE inh – human SIAE inhibitors, primary screen, biochemical, fluorescence polarization, FP-Rh probe, 1536-well HTS; Sialate O-acetylesterase (Homo sapiens), Q9HAT2; SIAE FP-Rh probe binding; inhibition, % at 9.66 µM; hit rate 0.69% among 370,000; AID 1053197, 2014;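 active = inhibition above a cutoff: mean of compounds within the control limits plus 3 SD of those, cut at about 17% in these data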;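 note: 0% = plate median of compound wells and 100% = probe without SIAE protein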
ABHD4 inh – ABHD4 inhibitors, primary screen, biochemical, fluorescence polarization, mouse; (Lyso)-N-acylphosphatidylethanolamine lipase (Mus musculus), Q8VD66; purified mABHD4, FP-Rh probe fluorescence polarization; inhibition, % at 8.92 µM; hit rate 0.54% among 370,000; AID 720543, 2013;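 active = inhibition exceeding the mean over every tested compound plus 3 SD, cut at about 30% in these data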;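 note: 0% = plate median of compound wells and 100% = S159A mutant with DMSO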
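Doses – 8.92 µM, single dose · Material – wild-type mouse ABHD4 protein · Replication – single well per compound (singlicate) · Measure – percent inhibition of probe binding, normalized to plate controls · Schedule – 45 min compound pre-incubation plus 60 min probe step, 25 °C · Detection – fluorescence polarization with parallel and perpendicular emission, 525/598 nm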
TCR CD3 inh – inhibitors of human TCR-CD3 interaction, primary screen, biochemical, fluorescence, TAMRA-labeled TCR probe; inhibition, % at 9.4 µM; hit rate 0.37% among 360,000; in the data active = inhibition above about 19%;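 note: recombinant mutant TCR 2C K166C tagged with TAMRA read by polarization; 0% = receptor in buffer alone and 100% = receptor with positive control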
HTRA1 inhibitor – HTRA1 serine protease inhibitors, primary screen, biochemical, fluorescence polarization, HTS; AID 504803, 2011; Q92743; hit rate 0.5% among 340,000; inhibition, % at 5.96 µM; recombinant HTRA1, FP-rhodamine activity-based probe; in the data active = inhibition above about 36%;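 note: 0% = enzyme with DMSO and 100% = wells lacking enzyme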
PRMT1 inh conf – PRMT1 methyltransferase inhibitors, confirmation, biochemical, fluorescence polarization, triplicate; recombinant His-PRMT1, activity-based probe fluorescence polarization; shares compounds with PRMT1 FP inh; hit rate 42% among 3,300; inhibition, % at 2.79 µM;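 active = mean inhibition across replicates above the hit cutoff derived for the earlier primary screen, cut at about 22% in these data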
Active calls of the source: *; / = no result given.

SMILES	PRMT1 FP inh	SIAE inh	ABHD4 inh	TCR CD3 inh	HTRA1 inhibitor	PRMT1 inh conf
CCOC(=O)c1ccc(S(=O)(=O)Nc2cc(S(=O)(=O)Nc3ccc(OC)cc3)ccc2O)cc1	-0.2	-4.6	7.6	4.3	8.1	/
NNS(=O)(=O)c1ccc(N2CCCC2=O)c([N+](=O)[O-])c1	82.3*	-1.6	6.1	-2.0	-1.0	54.5*
CCOc1ccc(NC(=S)NS(=O)(=O)c2cc(Br)ccc2OCC)cc1	0.8	1.3	2.3	1.7	/	/
COc1ccccc1NC(=O)CSc1sc2c(O)cc(=O)[nH]c2c1C#N	26.6*	-26.5	-9.6	13.2	-25.6	16.1
Cc1ccccc1CSc1nnnn1-c1ccc(C(N)=O)cc1	-4.5	2.9	-6.1	-15.6	2.1	/
Cc1ccc(C)n1-c1sc2c(c1C(=O)O)CCCC2	27.0*	3.5	15.4	6.1	25.5	1.4
O=C(CCSC1=NCCCN1)c1ccc(F)cc1	30.9*	-5.7	-3.7	6.3	-4.6	47.4*
O=C1CC(N2CCN(c3ccc(F)cc3)CC2)C(=O)N1c1ccc(F)cc1 (centres undefined)	0.4	-1.5	0.1	7.9	1.0	/
Cc1cccc(N2C(=O)C(Cl)=C(N3CCOCC3)C2=O)c1	27.9*	-3.0	8.9	0.0	3.2	1.0
CCN(C(=O)CN1CCCCC1)c1c(N)n(Cc2ccccc2)c(=O)[nH]c1=O	-3.6	-1.0	-1.0	-6.4	-1.4	/
Fc1ccc(N=c2ssnc2Cl)c(F)c1	43.7*	3.6	8.3	-1.1	4.9	40.5*
OCc1ccc(O)c2ncccc12	3.6	14.5	8.3	5.2	21.7	/
O=C(OCC(=O)N1N=C(c2ccc(Cl)cc2)CC1c1ccco1)c1cccnc1 (centres undefined)	39.6*	-8.6	7.8	-4.2	-9.1	8.2
CCOC(=O)C1CCCN(C2CC(=O)N(c3cccc(C)c3)C2=O)C1 (centres undefined)	63.1*	2.3	8.2	8.5	-0.2	9.6
O=C1NC2c3c(I)sc(I)c3C(=O)C2O1 (centres undefined)	47.2*	1.7	7.2	5.2	-0.2	15.0
COc1ccc(C(C#N)=C2C=CC(=NO)C=C2)cc1	27.9*	-12.4	-3.0	3.4	3.4	5.9
Cn1ccnc1C(O)c1cc(C(C)(C)C)c(O)c(C(C)(C)C)c1 (centres undefined)	36.6*	-3.9	8.5	-0.2	-9.8	12.6
Clc1cccc(CN2CCSCC2)c1	0.2	2.5	2.0	1.6	-4.5	/
COc1ccccc1OCCNC(=O)CCC(=O)N1CCOCC1	-0.2	-4.1	-2.4	1.8	3.3	/
COc1ccc(/C=N\NC(=O)c2ccccc2Br)cc1COc1ccccc1	-0.5	2.4	-2.4	0.2	-25.8	/
COc1cccc(C2NC(=S)NC(C)=C2C(C)=O)c1 (centres undefined)	-0.6	-1.2	-4.8	-3.0	/	/
COc1ccc(-n2c(SCC(=O)Nc3ccccc3OC)nc(O)c(Cc3ccccc3)c2=O)cc1	30.4*	1.6	0.1	-6.1	-8.8	22.4*
Cc1nn(-c2ccccc2)c2sc(C(=O)N3CCN(C(c4ccccc4)c4ccc(Cl)cc4)CC3)cc12 (centres undefined)	6.6	-2.8	-2.2	/	/	/
Nn1c(SCc2cn3cc(Cl)ccc3n2)nnc1-c1ccncc1	25.0*	-5.9	-6.8	-1.4	3.4	39.8*
CCN1CCN(C(=S)c2ccc(SC)cc2)CC1	32.4*	-6.5	0.8	-1.7	-2.0	19.4
SMILES	PRMT1 FP inh	SIAE inh	ABHD4 inh	TCR CD3 inh	HTRA1 inhibitor	PRMT1 inh conf
O=C(C1CCCN(C2CC(=O)N(c3ccc(Cl)cc3)C2=O)C1)N1CCCC1 (centres undefined)	29.6*	-6.1	5.7	-12.0	1.1	3.0
Fc1ccccc1N1CCN(CC2CCCCC2)CC1	2.8	-0.1	3.3	-5.5	-2.9	/
COc1cc(C)ccc1OCc1cc(C(=O)N(C)CCCN2CCOCC2)no1	-2.9	-2.0	2.6	-2.5	0.7	/
Cc1ccc(NCc2nnc(SCC(=O)O)n2-c2ccc(C)cc2)cc1	0.0	2.9	2.0	-2.5	3.9	/
O=C(NCCc1csc(-c2ccccc2)n1)c1ccc(Br)o1	1.6	-0.7	1.6	2.6	-12.4	/
CCN1CCN(C(=S)c2ccc([N+](=O)[O-])cc2)CC1	34.4*	-3.9	-2.2	8.4	4.7	35.5*
CC[n+]1c(/C=C(/C)SC)sc2ccccc21	96.3*	2.1	4.2	-5.7	7.9	24.0*
COC(=O)c1ccc(CN2C(=O)[C@]3(OCCC=C[C@H]3C)c3cc(OC)ccc32)cc1	3.4	-4.3	-0.8	-7.0	/	/
COc1ccccc1/C=N/NC(=O)c1ccc(-c2ccccc2)cc1	0.1	-4.7	-15.2	-0.1	-17.5	/
C[C@H]1CN(C(=O)OC(C)(C)C)CCN1c1ccc(Br)c(C#N)c1	0.7	5.2	-0.4	4.4	/	/
CCOc1ccc(N2C(=O)CC(Sc3n[nH]c(-c4ccccc4)n3)C2=O)cc1 (centres undefined)	32.2*	4.7	-1.3	0.8	-5.9	51.6*
Cc1cc(C)nc(N2CCCC(C(=O)NC3CCCC3)C2)n1 (centres undefined)	-0.6	4.1	4.0	7.7	1.5	/
CNc1ccccc(C(=O)/C=C/c2ccccc2OC)c1=O	35.5*	4.5	26.0	3.0	31.2	39.0*
CC1(C)CC(=O)C=C(c2ccccc2F)C1=O	-1.0	3.9	-1.0	0.1	/	/
Clc1cccc(Cc2c(-c3ccco3)nc3c4ccccc4ccn23)c1	25.4*	-13.0	2.5	0.1	/	8.6
Oc1c(CN2CCOCC2)ccc2ccccc12	2.7	6.5	27.2	4.2	11.4	/
COC(=O)CC1=C(c2ccc([N+](=O)[O-])cc2)CCC1=O	59.7*	6.3	11.0	0.2	-4.3	1.1
CN(C)CCNc1ccc2ncn3c4ccc(O)cc4c(=O)c1c23	67.4*	8.0	13.1	-1.2	11.2	88.2*
